Experimental data taken from PMC10238246 (Medicinal Chemistry Research, 2023).

Experiments:
mouse formalin model = mouse formalin model of acute and persistent pain; type: in vivo; conditions: 200 mg/kg i.p., positive control
Procedure, shortened: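 Mouse formalin model: test compounds given s.c. (10, 30, 60 mg/kg) or i.p. (30 mg/kg) to maximise exposure. The positive control was a reference analgesic at 200 mg/kg i.p. Formalin-induced flinches were counted over 65 min. Plasma and brain levels were sampled at study end (~90 min post-dose), and free plasma level was estimated from plasma protein binding.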

mouse rotarod assay = experiment: mouse rotarod assay; type: in vivo; conditions: dose of 200 mg/kg

`NCC1(CC(=O)O)CCCCC1` [Gabapentin] was tested, and the “efficacy in the formalin model (number of flinches)” value (mouse formalin model) was “Efficacy was seen” and the behavioral side effects (mouse rotarod assay) was “behavioral side effects (i.e., sedation)”.
